Experimental data: ChEMBL document CHEMBL5058577, “EUbOPEN Chemogenomics Library 2 (Multiplex)” (2022)
Several values for one entry are separate records, joined by “and”; a condition that tells them apart may be missing. Equal entries are not always repeated.

Tested on: U2OS
Assay: Multiplex assay against U2OS
Type: toxicity, cell-based
Conditions: human, 10 µM, compound concentration 10 uM
Procedure, shortened: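 Imaging took place on a CQ1 microscope at 37°C and 5% CO2 once compound had been added to live cells stained at seeding with Hoechst33342, BioTracker Green Microtubule Cytoskeleton Dye, MitoTracker Red and Annexin V Alexa Fluor 680. CellPathfinder machine-learning gating classed cells as Hoechst high-intensity objects or normal cells, classed normal cells as having healthy, pyknosed or fragmented nuclei, and classed pyknosed cells as mitotic or apoptotic. Tubulin, mitochondrial-mass and membrane-permeability phenotypes are per cents of the healthy-nucleus cells.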

CC(=O)O[C@H]1C(=O)[C@@]2(C)[C@H]([C@H](OC(=O)c3ccccc3)[C@]3(O)C[C@H](OC(=O)[C@H](O)[C@@H](NC(=O)c4ccccc4)c4ccccc4)C(C)=C1C3(C)C)[C@]1(OC(C)=O)CO[C@@H]1C[C@@H]2O [PACLITAXEL]
Population Apoptotic (%) (12 h, replicate 1): 64% and 59% | Population Fragmented Nuclei (%) (12 h, replicate 1): 28% and 29% | Population Healthy Nuclei (%) (12 h, replicate 1): 46% and 43% | Population Hoechst High Intensity Objects (%) (12 h, replicate 1): 8% and 3% | Population Membrane Permeable-Phenotype (%) (12 h, replicate 1): 23% and 12% | Population Mitochondria Different-Phenotype (%) (12 h, replicate 1): 25% and 38% | Population Mitotic Cells (%) (12 h, replicate 1): 35% and 40% | Population Normal (%) (12 h, replicate 1): 91% and 96% | Population Pyknosed Nuclei (%) (12 h, replicate 1): 24% and 26% | Population Tubulin-Different-Phenotype (%) (12 h, replicate 1): 16% and 7% | Total Cell Count (12 h, replicate 1): 200 and 236 | Population Apoptotic (%) (12 h, replicate 2): 71% and 72% | Population Fragmented Nuclei (%) (12 h, replicate 2): 16% and 22% | Population Healthy Nuclei (%) (12 h, replicate 2): 60% and 63% | Population Hoechst High Intensity Objects (%) (12 h, replicate 2): 2% | Population Membrane Permeable-Phenotype (%) (12 h, replicate 2): 10% and 4% | Population Mitochondria Different-Phenotype (%) (12 h, replicate 2): 30% and 46% | Population Mitotic Cells (%) (12 h, replicate 2): 28% and 27% | Population Normal (%) (12 h, replicate 2): 97% | Population Pyknosed Nuclei (%) (12 h, replicate 2): 23% and 14% | Population Tubulin-Different-Phenotype (%) (12 h, replicate 2): 14% and 8% | Total Cell Count (12 h, replicate 2): 94 and 79 | Population Apoptotic (%) (24 h, replicate 1): 69% and 64% | Population Fragmented Nuclei (%) (24 h, replicate 1): 33% and 27% | Population Healthy Nuclei (%) (24 h, replicate 1): 36% and 49% | Population Hoechst High Intensity Objects (%) (24 h, replicate 1): 4% and 5% | Population Membrane Permeable-Phenotype (%) (24 h, replicate 1): 21% and 13% | Population Mitochondria Different-Phenotype (%) (24 h, replicate 1): 44% and 34% | Population Mitotic Cells (%) (24 h, replicate 1): 30% and 35% | Population Normal (%) (24 h, replicate 1): 95% and 94% | Population Pyknosed Nuclei (%) (24 h, replicate 1): 29% and 23% | Population Tubulin-Different-Phenotype (%) (24 h, replicate 1): 13% and 12% | Total Cell Count (24 h, replicate 1): 198 and 233 | Population Apoptotic (%) (24 h, replicate 2): 58% and 85% | Population Fragmented Nuclei (%) (24 h, replicate 2): 25% | Population Healthy Nuclei (%) (24 h, replicate 2): 48% and 50% | Population Hoechst High Intensity Objects (%) (24 h, replicate 2): 7% | Population Membrane Permeable-Phenotype (%) (24 h, replicate 2): 15% and 9% | Population Mitochondria Different-Phenotype (%) (24 h, replicate 2): 52% | Population Mitotic Cells (%) (24 h, replicate 2): 41% and 15% | Population Normal (%) (24 h, replicate 2): 92% | Population Pyknosed Nuclei (%) (24 h, replicate 2): 26% and 24% | Population Tubulin-Different-Phenotype (%) (24 h, replicate 2): 18% and 9% | Total Cell Count (24 h, replicate 2): 95 and 90 | Population Apoptotic (%) (48 h, replicate 1): 76% and 82% | Population Fragmented Nuclei (%) (48 h, replicate 1): 35% and 39% | Population Healthy Nuclei (%) (48 h, replicate 1): 30% and 25% | Population Hoechst High Intensity Objects (%) (48 h, replicate 1): 12% and 13% | Population Membrane Permeable-Phenotype (%) (48 h, replicate 1): 27% and 25% | Population Mitochondria Different-Phenotype (%) (48 h, replicate 1): 29% and 25% | Population Mitotic Cells (%) (48 h, replicate 1): 23% and 17% | Population Normal (%) (48 h, replicate 1): 87% and 86% | Population Pyknosed Nuclei (%) (48 h, replicate 1): 33% and 34% | Population Tubulin-Different-Phenotype (%) (48 h, replicate 1): 16% and 14% | Total Cell Count (48 h, replicate 1): 203 and 246 | Population Apoptotic (%) (48 h, replicate 2): 70% and 91% | Population Fragmented Nuclei (%) (48 h, replicate 2): 27% and 37% | Population Healthy Nuclei (%) (48 h, replicate 2): 31% and 34% | Population Hoechst High Intensity Objects (%) (48 h, replicate 2): 8% and 15% | Population Membrane Permeable-Phenotype (%) (48 h, replicate 2): 14% and 6% | Population Mitochondria Different-Phenotype (%) (48 h, replicate 2): 50% and 44% | Population Normal (%) (48 h, replicate 2): 91% and 84% | Population Pyknosed Nuclei (%) (48 h, replicate 2): 41% and 27% | Population Tubulin-Different-Phenotype (%) (48 h, replicate 2): 25% and 13% | Total Cell Count (48 h, replicate 2): 98
